Assay results as given in ChEMBL document CHEMBL1124464, “Peripherally acting enkephalin analogues. 2. Polar tri- and tetrapeptides” (1989).
pEC50: −log10 of the molar value.

species on record: Cavia porcellus; assay: Inhibition of electrically induced contractions on the guinea pig ileum; format: functional; settings: read-out: ED50 (the source's name)
Procedure, shortened: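 Guinea pig ileum contractions evoked by coaxial stimulation at 0.1 Hz, 0.5-ms pulses, supramaximal voltage, recorded isometrically; dose-response curves built with 15-min washout between doses.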

SMILES | pEC50
CC(=O)O.CCN(CCc1ccco1)C(=O)CNC(=O)[C@@H](CCCN=C(N)N)NC(=O)[C@H](Cc1ccc(O)cc1)N=C(N)N | 7.96
CC(=O)O.CCN(C(=O)CNC(=O)[C@@H](CCCN=C(N)N)NC(=O)[C@H](Cc1ccc(O)cc1)N=C(N)N)[C@@H](Cc1ccc([N+](=O)[O-])cc1)C(N)=O | 8.41
CCN(CCc1sccc1[N+](=O)[O-])C(=O)CNC(=O)[C@@H](CCCN=C(N)N)NC(=O)[C@@H](N)Cc1ccc(O)cc1 | 6.84
CC(=O)O.CCN(C(=O)CNC(=O)[C@@H](CCCN=C(N)N)NC(=O)[C@@H](N)Cc1ccc(O)cc1)[C@@H](Cc1cccc(F)c1)C(N)=O | 7.60
CC(=O)O.CCN(CCc1ccc(F)cc1)C(=O)CNC(=O)[C@@H](CCCN=C(N)N)NC(=O)[C@@H](N)Cc1ccc(O)cc1 | 7.69
CC(=O)O.CCN(C(=O)CNC(=O)[C@@H](CCCN=C(N)N)NC(=O)[C@@H](N)Cc1ccc(O)cc1)[C@@H](Cc1ccc(C(F)(F)F)cc1)C(N)=O | 8.20
CC(=O)O.CCN(CCc1ccc([N+](=O)[O-])s1)C(=O)CNC(=O)[C@@H](CCCN=C(N)N)NC(=O)[C@@H](N)Cc1ccc(O)cc1 | 6.66
CC(=O)O.CCN(Cc1ccc(-c2ccccc2)cc1)C(=O)CNC(=O)[C@@H](CCCN=C(N)N)NC(=O)[C@H](Cc1ccc(O)cc1)N=C(N)N | 6.49
CC(=O)O.CCN(C(=O)CNC(=O)[C@@H](CCCN=C(N)N)NC(=O)[C@@H](N)Cc1ccc(O)cc1)[C@@H](Cc1ccc([N+](=O)[O-])cc1)C(N)=O | 8.28
CC(=O)O.CCN(CCc1ccc(C#N)cc1)C(=O)CNC(=O)[C@@H](CCCN=C(N)N)NC(=O)[C@@H](N)Cc1ccc(O)cc1 | 5.74
CC(=O)O.CCN(CCc1ccc([N+](=O)[O-])s1)C(=O)CNC(=O)[C@@H](CCCN=C(N)N)NC(=O)[C@H](Cc1ccc(O)cc1)N=C(N)N | 7.60
CC(=O)O.CCN(C(=O)CNC(=O)[C@@H](CCCN=C(N)N)NC(=O)[C@@H](N)Cc1ccc(O)cc1)[C@@H](Cc1ccc(F)cc1)C(N)=O | 8.66
CC(=O)O.CCN(CCc1cccs1)C(=O)CNC(=O)[C@@H](CCCN=C(N)N)NC(=O)[C@H](Cc1ccc(O)cc1)N=C(N)N | 8.03
CC(=O)O.CCN(CCc1ccc([N+](=O)[O-])cc1)C(=O)CNC(=O)[C@@H](CCCN=C(N)N)NC(=O)[C@H](Cc1ccc(O)cc1)N=C(N)N | 7.52

tested on: Mus musculus; assay: Antinociceptive activity of perorally administered compound in phenyl-p-benzoquinone induced writhing mice; format: functional; settings: po
Procedure, shortened: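 Female CD1 mice, groups of five to six, dosed orally by blunt intragastric needle (10 mL kg-1) 30 min before ip phenyl-p-benzoquinone 2.5 mg kg-1. Abdominal constrictions/hind-limb extensions counted over 2.5 min starting 10 min after PBQ. ED50 = dose halving writhes versus vehicle, by linear regression.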

SMILES | ED50 [mg/kg]
CC(=O)O.CCN(C(=O)CNC(=O)[C@@H](CCCN=C(N)N)NC(=O)[C@H](Cc1ccc(O)cc1)N=C(N)N)[C@@H](Cc1ccc([N+](=O)[O-])cc1)C(N)=O | 1.9
CC(=O)O.CCN(CCc1ccc(F)cc1)C(=O)CNC(=O)[C@@H](CCCN=C(N)N)NC(=O)[C@@H](N)Cc1ccc(O)cc1 | 30.8
CC(=O)O.CCN(C(=O)CNC(=O)[C@@H](CCCN=C(N)N)NC(=O)[C@@H](N)Cc1ccc(O)cc1)[C@@H](Cc1ccc([N+](=O)[O-])cc1)C(N)=O | 13.9
CC(=O)O.CCN(C(=O)CNC(=O)[C@@H](CCCN=C(N)N)NC(=O)[C@@H](N)Cc1ccc(O)cc1)[C@@H](Cc1ccc(F)cc1)C(N)=O | 7.9
CC(=O)O.CCN(CCc1ccc([N+](=O)[O-])cc1)C(=O)CNC(=O)[C@@H](CCCN=C(N)N)NC(=O)[C@H](Cc1ccc(O)cc1)N=C(N)N | 10

tested on: Mus musculus; assay: Antinociceptive activity of subcutaneously administered compound in acetic acid (AA) induced writhing mice; format: functional; settings: sc
Procedure, shortened: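 Male TFW mice, groups of five to six, given drug subcutaneously (10 mL kg-1), then ip acetic acid 0.6% at 25 mL kg-1. Writhes counted for 5 min beginning 15 min after acetic acid. ED50 = dose reducing writhes 50% versus vehicle, by linear regression.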

SMILES | ED50 [mg/kg]
CC(=O)O.CCN(C(=O)CNC(=O)[C@@H](CCCN=C(N)N)NC(=O)[C@H](Cc1ccc(O)cc1)N=C(N)N)[C@@H](Cc1ccc([N+](=O)[O-])cc1)C(N)=O | 0.009
CC(=O)O.CCN(C(=O)CNC(=O)[C@@H](CCCN=C(N)N)NC(=O)[C@@H](N)Cc1ccc(O)cc1)[C@@H](Cc1cccc(F)c1)C(N)=O | 0.04
CC(=O)O.CCN(CCc1ccc(F)cc1)C(=O)CNC(=O)[C@@H](CCCN=C(N)N)NC(=O)[C@@H](N)Cc1ccc(O)cc1 | 0.14
CC(=O)O.CCN(C(=O)CNC(=O)[C@@H](CCCN=C(N)N)NC(=O)[C@@H](N)Cc1ccc(O)cc1)[C@@H](Cc1ccc(C(F)(F)F)cc1)C(N)=O | 0.13
CC(=O)O.CCN(CCc1ccc([N+](=O)[O-])s1)C(=O)CNC(=O)[C@@H](CCCN=C(N)N)NC(=O)[C@@H](N)Cc1ccc(O)cc1 | 1.7
CC(=O)O.CCN(C(=O)CNC(=O)[C@@H](CCCN=C(N)N)NC(=O)[C@@H](N)Cc1ccc(O)cc1)[C@@H](Cc1ccc([N+](=O)[O-])cc1)C(N)=O | 0.05
CC(=O)O.CCN(CCc1ccc(C#N)cc1)C(=O)CNC(=O)[C@@H](CCCN=C(N)N)NC(=O)[C@@H](N)Cc1ccc(O)cc1 | 2.2
CC(=O)O.CCN(C(=O)CNC(=O)[C@@H](CCCN=C(N)N)NC(=O)[C@@H](N)Cc1ccc(O)cc1)[C@@H](Cc1ccc(F)cc1)C(N)=O | 0.0006
CC(=O)O.CCN(CCc1ccc([N+](=O)[O-])cc1)C(=O)CNC(=O)[C@@H](CCCN=C(N)N)NC(=O)[C@H](Cc1ccc(O)cc1)N=C(N)N | 0.15

tested on: Mus musculus; assay: Antinociceptive activity of subcutaneously administered compound in phenyl-p-benzoquinone induced writhing mice; format: functional; settings: Mus musculus, sc; read-out: ED50
Procedure, shortened: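 Groups of five to six female CD1 mice given drug subcutaneously (10 mL kg-1) 30 min before ip phenyl-p-benzoquinone 2.5 mg kg-1. Writhes (abdominal constrictions/hind-limb extensions) counted over 2.5 min from 10 min post-PBQ. ED50, the dose giving 50% fewer writhes than vehicle, from linear regression.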

SMILES | ED50 [mg/kg]
CC(=O)O.CCN(CCc1ccco1)C(=O)CNC(=O)[C@@H](CCCN=C(N)N)NC(=O)[C@H](Cc1ccc(O)cc1)N=C(N)N | 0.32
CC(=O)O.CCN(C(=O)CNC(=O)[C@@H](CCCN=C(N)N)NC(=O)[C@H](Cc1ccc(O)cc1)N=C(N)N)[C@@H](Cc1ccc([N+](=O)[O-])cc1)C(N)=O | 0.005
CC(=O)O.CCN(C(=O)CNC(=O)[C@@H](CCCN=C(N)N)NC(=O)[C@@H](N)Cc1ccc(O)cc1)[C@@H](Cc1cccc(F)c1)C(N)=O | 0.08
CC(=O)O.CCN(CCc1ccc(F)cc1)C(=O)CNC(=O)[C@@H](CCCN=C(N)N)NC(=O)[C@@H](N)Cc1ccc(O)cc1 | 1.6
CC(=O)O.CCN(Cc1ccc(-c2ccccc2)cc1)C(=O)CNC(=O)[C@@H](CCCN=C(N)N)NC(=O)[C@H](Cc1ccc(O)cc1)N=C(N)N | 2.3
CC(=O)O.CCN(C(=O)CNC(=O)[C@@H](CCCN=C(N)N)NC(=O)[C@@H](N)Cc1ccc(O)cc1)[C@@H](Cc1ccc([N+](=O)[O-])cc1)C(N)=O | 0.06
CC(=O)O.CCN(CCc1ccc([N+](=O)[O-])s1)C(=O)CNC(=O)[C@@H](CCCN=C(N)N)NC(=O)[C@H](Cc1ccc(O)cc1)N=C(N)N | 2
CC(=O)O.CCN(C(=O)CNC(=O)[C@@H](CCCN=C(N)N)NC(=O)[C@@H](N)Cc1ccc(O)cc1)[C@@H](Cc1ccc(F)cc1)C(N)=O | 0.13
CC(=O)O.CCN(CCc1cccs1)C(=O)CNC(=O)[C@@H](CCCN=C(N)N)NC(=O)[C@H](Cc1ccc(O)cc1)N=C(N)N | 0.44
CC(=O)O.CCN(CCc1ccc([N+](=O)[O-])cc1)C(=O)CNC(=O)[C@@H](CCCN=C(N)N)NC(=O)[C@H](Cc1ccc(O)cc1)N=C(N)N | 0.24

tested on: Mus musculus; assay: Antinociceptive activity of perorally administered compound (20 mg) in phenyl-p-benzoquinone induced writhing mice; format: functional; settings: not given
Procedure, shortened: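 Female CD1 mice (Charles River), groups of five to six, dosed orally by blunt intragastric needle (10 mL kg-1) 30 min before ip PBQ at 2.5 mg kg-1. Abdominal constrictions/hind-limb extensions were counted over 2.5 min starting 10 min after PBQ. ED50 is the dose halving writhes versus vehicle, estimated by linear regression.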

SMILES | Inhibition [%]
CC(=O)O.CCN(CCc1ccco1)C(=O)CNC(=O)[C@@H](CCCN=C(N)N)NC(=O)[C@H](Cc1ccc(O)cc1)N=C(N)N | 10
CC(=O)O.CCN(Cc1ccc(-c2ccccc2)cc1)C(=O)CNC(=O)[C@@H](CCCN=C(N)N)NC(=O)[C@H](Cc1ccc(O)cc1)N=C(N)N | 0
CC(=O)O.CCN(CCc1ccc([N+](=O)[O-])s1)C(=O)CNC(=O)[C@@H](CCCN=C(N)N)NC(=O)[C@H](Cc1ccc(O)cc1)N=C(N)N | 7
CC(=O)O.CCN(CCc1cccs1)C(=O)CNC(=O)[C@@H](CCCN=C(N)N)NC(=O)[C@H](Cc1ccc(O)cc1)N=C(N)N | 15

tested on: Mus musculus; assay: Antinociceptive activity in the hot plate test (central activity) in rodents, when compound administered subcutaneously; format: functional; settings: sc
Procedure, shortened: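 Male CFLP mice, groups of five to six, placed on a copper surface held at 55 °C; latency to paw licking/shaking or jumping recorded, 30-s cut-off. Drug given subcutaneously at 10 mL kg-1. ED50 = dose doubling response latency versus vehicle, by parallel-line probit analysis.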

SMILES | ED50 [mg/kg]
CC(=O)O.CCN(C(=O)CNC(=O)[C@@H](CCCN=C(N)N)NC(=O)[C@H](Cc1ccc(O)cc1)N=C(N)N)[C@@H](Cc1ccc([N+](=O)[O-])cc1)C(N)=O | 0.34
CC(=O)O.CCN(C(=O)CNC(=O)[C@@H](CCCN=C(N)N)NC(=O)[C@@H](N)Cc1ccc(O)cc1)[C@@H](Cc1cccc(F)c1)C(N)=O | 1.7
CC(=O)O.CCN(CCc1ccc(F)cc1)C(=O)CNC(=O)[C@@H](CCCN=C(N)N)NC(=O)[C@@H](N)Cc1ccc(O)cc1 | 12.3
CC(=O)O.CCN(C(=O)CNC(=O)[C@@H](CCCN=C(N)N)NC(=O)[C@@H](N)Cc1ccc(O)cc1)[C@@H](Cc1ccc(C(F)(F)F)cc1)C(N)=O | 16.9
CC(=O)O.CCN(C(=O)CNC(=O)[C@@H](CCCN=C(N)N)NC(=O)[C@@H](N)Cc1ccc(O)cc1)[C@@H](Cc1ccc([N+](=O)[O-])cc1)C(N)=O | 0.54
CC(=O)O.CCN(C(=O)CNC(=O)[C@@H](CCCN=C(N)N)NC(=O)[C@@H](N)Cc1ccc(O)cc1)[C@@H](Cc1ccc(F)cc1)C(N)=O | 1.6
CC(=O)O.CCN(CCc1cccs1)C(=O)CNC(=O)[C@@H](CCCN=C(N)N)NC(=O)[C@H](Cc1ccc(O)cc1)N=C(N)N | 22.9
CC(=O)O.CCN(CCc1ccc([N+](=O)[O-])cc1)C(=O)CNC(=O)[C@@H](CCCN=C(N)N)NC(=O)[C@H](Cc1ccc(O)cc1)N=C(N)N | 19.2

species on record: Mus musculus; assay: Dose ratio in the presence and absence of the peripheral opioid antagonist in N-methyl-nalorphine in AA writhing mice; format: functional; settings: not given
Procedure, shortened: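 Acetic acid (0.6%, ip) writhing in male TFW mice; N-methylnalorphine 11.5 mg kg-1 ip 20 min before subcutaneous agonist. Writhes counted 5 min from 15 min post-irritant. Dose ratio taken as the shift between parallel regression lines with and without antagonist.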

SMILES | Ratio
CC(=O)O.CCN(C(=O)CNC(=O)[C@@H](CCCN=C(N)N)NC(=O)[C@H](Cc1ccc(O)cc1)N=C(N)N)[C@@H](Cc1ccc([N+](=O)[O-])cc1)C(N)=O | 5.1
CC(=O)O.CCN(C(=O)CNC(=O)[C@@H](CCCN=C(N)N)NC(=O)[C@@H](N)Cc1ccc(O)cc1)[C@@H](Cc1cccc(F)c1)C(N)=O | 2.2
CC(=O)O.CCN(CCc1ccc(F)cc1)C(=O)CNC(=O)[C@@H](CCCN=C(N)N)NC(=O)[C@@H](N)Cc1ccc(O)cc1 | 4.5
CC(=O)O.CCN(C(=O)CNC(=O)[C@@H](CCCN=C(N)N)NC(=O)[C@@H](N)Cc1ccc(O)cc1)[C@@H](Cc1ccc(C(F)(F)F)cc1)C(N)=O | 2.9
CC(=O)O.CCN(CCc1ccc([N+](=O)[O-])s1)C(=O)CNC(=O)[C@@H](CCCN=C(N)N)NC(=O)[C@@H](N)Cc1ccc(O)cc1 | 6.2
CC(=O)O.CCN(C(=O)CNC(=O)[C@@H](CCCN=C(N)N)NC(=O)[C@@H](N)Cc1ccc(O)cc1)[C@@H](Cc1ccc([N+](=O)[O-])cc1)C(N)=O | 3.4
CC(=O)O.CCN(CCc1ccc(C#N)cc1)C(=O)CNC(=O)[C@@H](CCCN=C(N)N)NC(=O)[C@@H](N)Cc1ccc(O)cc1 | 1.4
CC(=O)O.CCN(C(=O)CNC(=O)[C@@H](CCCN=C(N)N)NC(=O)[C@@H](N)Cc1ccc(O)cc1)[C@@H](Cc1ccc(F)cc1)C(N)=O | 2.3
CC(=O)O.CCN(CCc1ccc([N+](=O)[O-])cc1)C(=O)CNC(=O)[C@@H](CCCN=C(N)N)NC(=O)[C@H](Cc1ccc(O)cc1)N=C(N)N | 9.6
